Assay results as given in the EternaBench riboswitch data.

System: MS2 coat protein
Assay: apparent Kd, MS2 coat protein; higher = weaker binding; RNA-MaP array
Outline: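 In Tris-HCl pH 7.5 buffer with KCl, MgCl2, BSA, DTT, tRNA and Tween20, with or without input ligand, fluorescently labeled MS2 coat protein at 1.5 nM to 3 μM was incubated at room temperature with designed RNAs. The RNAs had been transcribed on an Illumina sequencing chip from sequenced DNA templates, and incubation ran 0.8–1.5 h at the lowest to 10–20 min at the highest concentrations. Apparent Kd is the median of binding-curve fits for individual clusters. Designs measured on fewer than 10 clusters were excluded.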

[1] = designed as: ON switch for tryptophan, no ligand
[2] = ligand present: tryptophan, designed as: ON switch for tryptophan
[3] = designed as: ON switch for theophylline, no ligand
[4] = ligand present: theophylline, designed as: ON switch for theophylline
[5] = designed as: ON switch for flavin mononucleotide, no ligand
[6] = ligand present: flavin mononucleotide, designed as: ON switch for flavin mononucleotide
[7] = designed as: OFF switch for flavin mononucleotide, no ligand
[8] = ligand present: flavin mononucleotide, designed as: OFF switch for flavin mononucleotide

Row | Sequence | apparent Kd [5] | apparent Kd [6] | apparent Kd [7] | apparent Kd [8] | also measured
1 | GGCUACAUGAGGAUCACCCAUGUUUCUCGUCGAGGACCGGUACGGCCGCCACUCGUUGUUGGGACUCAGUAUCAGUCGUUAGUUU |  |  |  |  | apparent Kd [1]: 0.0255 µM; apparent Kd [2]: 0.057 µM
2 | GGCUGACAUGAGGAUCACCCAUGUAGUGAUACCAGUAAGAGAAUAUACCCUUGGCAGCACAGGUAACAACUCGUCUCCAAAGUAA |  |  |  |  | apparent Kd [3]: 0.0427 µM; apparent Kd [4]: 0.0789 µM
3 | GGGAAACAUGAGGAUCACCCAUGUGUACAUAAGUAAGGAUAUAGAAGAGGUGACAGUGGUCUAGAAGGUACAACAC | 0.0656 µM | 0.0464 µM |  |  | 
4 | GGGAUGUUAGGAUAUGCUGGUUAAAAGAGAUUAAUACUCUAGCAGAAGGAACAUGAGGAUCACCCAUGUAGACA |  |  | 0.0106 µM | 0.0264 µM | 
5 | GGGCCACAUAAGAAGGUGAGCCACAGCGGCGUUCAAGGAUAUUAUAGGUAACCCACCAGACAUGAGGAUCACCCAUGUAGUGUC | 0.0367 µM | 0.0252 µM |  |  | 
6 | GGGUGAAGUGAGAAGGUUGGUGCUAGUUAAUUCAAAGGAUAUCAUUACUACGACAUGAGGAUCACCCAUGUAGCUGUACUGGAA |  |  | 0.0143 µM | 0.0124 µM | 
7 | GGUACGGCAGGAUAUGGCCUGGACUACAUGAGGAUCACCCAUGUCUUGCAGAAUGUCUAGCCAGAAGGGCCAUGAA |  |  | 0.0146 µM | 0.00852 µM | 
8 | GGUUAACAUGAGGAUCACCCAUGUCUUGAUACCAGUCGUUAUCUUGACCCUUGGCAGCAAGAUGACCGUUAGCAGCCGUCUUCUC |  |  |  |  | apparent Kd [3]: 0.0132 µM; apparent Kd [4]: 0.0195 µM
9 | GUACAUUUUGCAGGAUAUGUUCAAUACAUGAGGAUCACCCAUGUUCCCUGCUCGGGUCGAGCAUAACAGAAGGGCACUAUAUGU | 0.0289 µM | 0.0121 µM |  |  | 
10 | GUGAAACAUGAGGAUCACCCAUGUUAGGAUAUAGGUAACCUAGUACAUGAUCUGCUGGCUAGAAGGAACUGGAU |  |  | 0.0142 µM | 0.0115 µM | 
11 | GUGCUACAUGAGGAUCACCCAUGUGUGUAACAACAAGGAUAUGAUGCUUUGCCCGAAAGGUCAGAAGGUGUACGGC | 0.0129 µM | 0.0111 µM |  |  | 
12 | GUUUCGUCAGGAUAUGCUUAAGAAGUCUUCUCACCGGACUUGCAGAAGGGACAUGAGGAUCACCCAUGUGGUAA |  |  | 0.0365 µM | 0.167 µM | 
13 | GUUUUGGUACGAGGAUAUAAUGCCCUUGGAGAGUUAGAAGGCGUACGGGCUGUCCAUUAGAUACAUGAGGAUCACCCAUGUGAG |  |  | 0.0147 µM | 0.0122 µM | 
14 | UAAAGAUGUGCAGGAUAUUAGAAACGGCGGGAACUUAAAUUCAAACAUGAGGAUCACCCAUGUAAUAAGAAGGGCAAACUAAGA |  |  | 0.0159 µM | 0.0206 µM | 
15 | UAACCGUGAGGAUAUACAUGAGGAUCACCCAUGUGGUUUUGCUGCGCACAUACUUUAUGUAGAAGGCACAACUG |  |  | 0.05 µM | 0.0599 µM | 
16 | UAAGACGGGCGAGGAUAUACGAACUGGGUCAAAGUAGAAGGCGCGAGUCAUUGUUAUAAUCCAACAUGAGGAUCACCCAUGUCU | 0.0916 µM | 0.0156 µM |  |  | 
17 | UAAUGCAUAACAUGAGGAUCACCCAUGUAGUAAAAUGGUGGUUAGGAUAUAGCACGUGAAUCGACCUAGAAGGAACGUCCUUAC |  |  | 0.0333 µM | 0.03 µM | 
18 | UAAUUCAGGGAGAAGGUCUGAUCGUAACAUGCAGAAGGAUAUCCCAAUAACAUGAGGAUCACCCAUGUUUUGUUAUGCGUCAAC | 0.083 µM | 0.0198 µM |  |  | 
19 | UACCAAAUCACAGGAUAUGAGGCGCCAGCUAGGUCAGAAGGGUGACAUGAGGAUCACCCAUGUUCGCAGAAAAUAAUUGCUAAG | 0.688 µM | 0.678 µM |  |  | 
20 | UACCUUAGCAACAUGAGGAUCACCCAUGUUUGGUGGCGAAUUAGAAGGGACAGCAUUUAUACAAGUCAGGAUAUAAUUUAGGGA |  |  | 0.0165 µM | 0.0116 µM | 
21 | UACCUUAUGGAGAAGGCACGUCUCAGAGGAGCAACAUGAGGAUCACCCAUGUACCUGGGCUGAAGUGAGGAUAUCCAAAUCCCA | 0.0144 µM | 0.00718 µM |  |  | 

Row | Sequence | apparent Kd [5] | apparent Kd [6] | apparent Kd [7] | apparent Kd [8] | also measured
22 | UACGGAGCUCAGAAGGGACACUGCGGAGAUAUGUCAGGAUAUGACUUCUUAUCGUGUGGUGACAUGAGGAUCACCCAUGUGCUU |  |  | 0.209 µM | 0.338 µM | 
23 | UACGUGUUAGGAUAUCGAGUAGUAUGGCUGGCCUGCAAAACCGAGAAGGAACAUGAGGAUCACCCAUGUAUCUU |  |  | 0.00805 µM | 0.0113 µM | 
24 | UACUUUGUAUGCAAGGAUAUCCAGGAUUCUACAUGAGGAUCACCCAUGUCAAAUACUAUGCAACGGGAGAAGGUGCAUAACAUCAU | 0.0165 µM | 0.0122 µM |  |  | 
25 | UAGAGGUACGUUGGCGAACAUGAGGAUCACCCAUGUAAAUGAAGAAGGUGUGUUGCGCAAAACGACAAGGAUAUUCAAGACAUC | 0.0834 µM | 0.0507 µM |  |  | 
26 | UAGCAUAGUACGGCCGCCACUCCUGGUUCCCGGCCGUGUGUAAGACAUGAGGAUCACCCAUGUAGGAGGACCGGGUAUCGCUUGC |  |  |  |  | apparent Kd [1]: 0.014 µM; apparent Kd [2]: 0.0152 µM
27 | UAUACUAAUGUCAGGAUAUUAUAAAGUAAGAUAUAUAAGAAGGGACAUGAGGAUCACCCAUGUGACAAGGACGA |  |  | 0.0134 µM | 0.0298 µM | 
28 | UAUUAACAUGAGGAUCACCCAUGUUAUAGAGACCUAGGAUAUGCUUGCAUCCUCGCUCGUGCAGAAGGAGGUUUAU | 0.00708 µM | 0.00588 µM |  |  | 
29 | UAUUGGAUGACAGGAUAUCUACGAAGAAGUUGACAUGAGGAUCACCCAUGUAGGGUGUGGAGCAUAGAGAAGGGUCAGAACCUC |  |  | 0.702 µM | 0.44 µM | 
30 | UCAGUGGGUUCGGCCGCCACUUGAGUGAUGGUGCCUCAAUAAGUCUACAUGAGGAUCACCCAUGUAAGGACCGGGAAUUUUAUGG |  |  |  |  | apparent Kd (designed as: OFF switch for tryptophan, no ligand): 0.0353 µM; apparent Kd (ligand present: tryptophan, designed as: OFF switch for tryptophan): 0.0325 µM
31 | UCCACACAUGAGGAUCACCCAUGUUGAGAUACCAGUAAACCAAAAUACCCUUGGCAGCUCCUACGCUCUUACAGCGGGAAUAUCC |  |  |  |  | apparent Kd [3]: 0.0158 µM; apparent Kd [4]: 0.0231 µM
32 | UCCAGACAUGAGGAUCACCCAUGUUCAUGCCUCGGAGGAUAUCUAUGGGUGGAGGACUUUAGAGAAGGCCGAUCCG | 0.674 µM | 0.458 µM |  |  | 
33 | UCCUUACACAUGAGGAUCACCCAUGUAUCCACAGGUUGAGGGCAGGAUAUACAUAAUUUGACCUUGUAGAAGGGCCUGACAAAA |  |  | 0.213 µM | 0.103 µM | 
34 | UCGAUACCUCUAAUGAAGACAUGAGGAUCACCCAUGUUUAACAGAAGGUAGUCGGGAAGAUAGACUAAGGAUAUGUUGCAGGUG |  |  | 0.00963 µM | 0.0243 µM | 
35 | UCGCUGUAAGGAUAUACUCCGUUACUGUGUUAUAACGGACCGUAGAAGGUACAUGAGGAUCACCCAUGUGAAGU |  |  | 0.0111 µM | 0.0178 µM | 
36 | UCGGAUACUGUAGGAUAUCGACCAAAUUUUCCUCGAGAAGGACAUCUAUAUAUAGAGAACAUGAGGAUCACCCAUGUGUUUUUG |  |  | 0.015 µM | 0.0152 µM | 
37 | UCUAAACAUGAGGAUCACCCAUGUGAUUUACUCGCAGGAUAUGAGAGCUUGCACACGCAAUCAGAAGGGCGUCGAA | 0.0367 µM | 0.0287 µM |  |  | 
38 | UCUAGUGCAUAGGAUAUCAUGGUUCAUUAGUACUGAGAAGGAUGCACAUGAGGAUCACCCAUGUUCUCUGACAG |  |  | 0.0262 µM | 0.0805 µM | 
39 | UCUUGACAUGAGGAUCACCCAUGUCACAUUUCUAGAGGAUAUAUACAUGUUGAUCUCUGUAUAGAAGGCUAAGUCG | 0.0185 µM | 0.0117 µM |  |  | 
40 | UGAUCAGAACAGAAGGAGUAGUCUGCCUUGCUACUAGGAUAUGUUACAUGAGGAUCACCCAUGUGUUUAGGAUUGCCAUAAAGG | 0.0131 µM | 0.00908 µM |  |  | 
41 | UGCCCAAACAUGAGGAUCACCCAUGUUGUGACCUCGGGAGCCAGAAGGGUAUUAAACAAGUCGGUACAGGAUAUGGUCUAGUAA |  |  | 0.343 µM | 0.214 µM | 
42 | UGGUACAUGAGGAUCACCCAUGUCCUCAUCCGAGGACCGGUACGGCCGCCACUCGAAAUUGCGAUCGGCACAAAACAAAUGCUUG |  |  |  |  | apparent Kd [1]: 0.142 µM; apparent Kd [2]: 0.143 µM
